System: not listed separately
Experiment: Cmax in Sprague-Dawley rat plasma at 20 mg/kg, po
Assay type: ADME, organism-based
Set-up: dose 20 mg/kg, route oral
Settings: not given
How it was run: (§1)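 Sprague-Dawley rats were gavaged with 20 mg/kg in 23% hydroxypropyl-beta-cyclodextrin with 0.68% lactic acid; the screen co-dosed three compounds per animal. Blood was taken by cardiac puncture under CO2 anesthesia into sodium heparin at 0.25, 0.5, 1, 2, 4, 8, 12 and 24 h, from 3 rats per time point. Plasma was separated within 1 h. Plasma and brain levels were measured by LC/MS.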

| SMILES | Cmax [ng/mL] |
| --- | --- |
| CN(Cc1cccc(C(F)(F)F)c1)C(=O)[C@@H](CC(=O)N1CCC(N2CCCCC2)CC1)N1C(=O)[C@@H](N2C(=O)OC[C@@H]2c2ccccc2)[C@H]1/C=C/c1ccccc1 | 160 |
| O=C(NCc1cccc(C(F)(F)F)c1)[C@@H](CC(=O)N1CCC(N2CCCCC2)CC1)N1C(=O)[C@@H](N2C(=O)OC[C@@H]2c2ccccc2)[C@H]1/C=C/c1ccccc1 | 50 |
| C[C@@H](NC(=O)[C@@H](CC(=O)N1CCC(N2CCCCC2)CC1)N1C(=O)[C@@H](N2C(=O)OC[C@@H]2c2ccccc2)[C@H]1/C=C/c1ccccc1)c1ccccc1 | 100 |

System: not listed separately
Experiment: Cmax in Sprague-Dawley rat brain at 20 mg/kg, po
Assay type: ADME, organism-based
Set-up: dose 20 mg/kg, route oral
Settings: not given
How it was run: as §1

| SMILES | Cmax [ng/mL] |
| --- | --- |
| CN(Cc1cccc(C(F)(F)F)c1)C(=O)[C@@H](CC(=O)N1CCC(N2CCCCC2)CC1)N1C(=O)[C@@H](N2C(=O)OC[C@@H]2c2ccccc2)[C@H]1/C=C/c1ccccc1 | 48 |
| C[C@@H](NC(=O)[C@@H](CC(=O)N1CCC(N2CCCCC2)CC1)N1C(=O)[C@@H](N2C(=O)OC[C@@H]2c2ccccc2)[C@H]1/C=C/c1ccccc1)c1ccccc1 | 20 |

System: not listed separately
Experiment: Half life in Sprague-Dawley rat plasma at 20 mg/kg, po
Assay type: ADME, organism-based
Set-up: dose 20 mg/kg, route oral
Settings: not given
How it was run: as §1

| SMILES | half-life [h] |
| --- | --- |
| CN(Cc1cccc(C(F)(F)F)c1)C(=O)[C@@H](CC(=O)N1CCC(N2CCCCC2)CC1)N1C(=O)[C@@H](N2C(=O)OC[C@@H]2c2ccccc2)[C@H]1/C=C/c1ccccc1 | 4 |
| C[C@@H](NC(=O)[C@@H](CC(=O)N1CCC(N2CCCCC2)CC1)N1C(=O)[C@@H](N2C(=O)OC[C@@H]2c2ccccc2)[C@H]1/C=C/c1ccccc1)c1ccccc1 | 2.5 |

System: not listed separately
Experiment: Drug level in dog brain at 10 mg/kg, po after 4 hrs
Assay type: ADME, organism-based, Canis lupus familiaris
Set-up: dose 10 mg/kg, route oral
Settings: read-out: Drug uptake
How it was run: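 A single dog received an oral dose of 10 mg/kg in 10% DMSO/90% PEG300. Brain regions (cortex, brain stem, cerebellum, hypothalamus, hippocampus) and blood were frozen and stored at −70 °C. Samples were homogenized in pH 9.4 buffer, extracted with ethyl acetate with an extraction reference added, reconstituted in acetonitrile, and quantified by ESI LC/MS/MS against spiked control brain standards.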

| SMILES | concentration at 4 h [nM] |
| --- | --- |
| CC(C)C[C@@H](C(=O)N1CCC(CCN2CCCCC2)CC1)N1C(=O)[C@@H](N2C(=O)OC[C@@H]2c2ccccc2)[C@H]1/C=C/c1ccccc1 | 100 |

System: not listed separately
Experiment: Half life in Sprague-Dawley rat brain at 20 mg/kg, po
Assay type: ADME, organism-based
Set-up: dose 20 mg/kg, route oral
Settings: not given
How it was run: as §1

| SMILES | half-life [h] |
| --- | --- |
| CN(Cc1cccc(C(F)(F)F)c1)C(=O)[C@@H](CC(=O)N1CCC(N2CCCCC2)CC1)N1C(=O)[C@@H](N2C(=O)OC[C@@H]2c2ccccc2)[C@H]1/C=C/c1ccccc1 | 6 |
| C[C@@H](NC(=O)[C@@H](CC(=O)N1CCC(N2CCCCC2)CC1)N1C(=O)[C@@H](N2C(=O)OC[C@@H]2c2ccccc2)[C@H]1/C=C/c1ccccc1)c1ccccc1 | 6 |

System: not listed separately
Experiment: Tmax in Sprague-Dawley rat plasma at 20 mg/kg, po
Assay type: ADME, organism-based
Set-up: dose 20 mg/kg, route oral
Settings: not given
How it was run: as §1

| SMILES | Tmax [h] |
| --- | --- |
| CN(Cc1cccc(C(F)(F)F)c1)C(=O)[C@@H](CC(=O)N1CCC(N2CCCCC2)CC1)N1C(=O)[C@@H](N2C(=O)OC[C@@H]2c2ccccc2)[C@H]1/C=C/c1ccccc1 | 4 |
| C[C@@H](NC(=O)[C@@H](CC(=O)N1CCC(N2CCCCC2)CC1)N1C(=O)[C@@H](N2C(=O)OC[C@@H]2c2ccccc2)[C@H]1/C=C/c1ccccc1)c1ccccc1 | 4 |

Target: Vasopressin V1a receptor (Homo sapiens, UniProt P37288)
Sequence (P37288 whole entry): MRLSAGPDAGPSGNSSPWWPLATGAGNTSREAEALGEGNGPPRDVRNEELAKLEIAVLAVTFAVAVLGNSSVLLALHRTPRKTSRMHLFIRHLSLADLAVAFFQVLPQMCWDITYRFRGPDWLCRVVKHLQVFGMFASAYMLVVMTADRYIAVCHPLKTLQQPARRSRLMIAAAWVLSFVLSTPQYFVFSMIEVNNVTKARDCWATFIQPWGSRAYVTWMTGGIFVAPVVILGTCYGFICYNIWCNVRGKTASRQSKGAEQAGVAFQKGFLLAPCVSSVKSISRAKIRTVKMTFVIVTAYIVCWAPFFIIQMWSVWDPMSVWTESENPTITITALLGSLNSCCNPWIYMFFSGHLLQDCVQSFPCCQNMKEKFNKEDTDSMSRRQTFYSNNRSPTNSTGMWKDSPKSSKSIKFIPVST
Experiment: Binding affinity for human cloned vasopressin V1a receptor expressed in CHO cells
Assay type: cell-based
Settings: not given
How it was run: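 Whole-cell competition binding on CHO cells stably expressing human V1a, grown in alpha-MEM with 10% FBS and 250 ug/ml G418. Cells were plated at least 2 days ahead and incubated 30 min at 37 °C in HEPES/BSA/DMEM buffer (pH 7.0) with 1 nM [3H]AVP and 5 test concentrations (usually 0.1–1000 nM), in triplicate. Nonspecific binding was set with 100 nM AVP. Bound radioactivity was SDS-lysed and scintillation-counted. Curve-fit IC50 was converted to Ki with a 0.61 factor.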

| SMILES | IC50 [nM] | Ki [nM] |
| --- | --- | --- |
| CC(=O)NC1C(=O)N(C(C(=O)OCc2ccccc2)C2(C)OCCO2)[C@@H]1/C=C/c1ccccc1 (stereo not given in full) | > 20000 | – |
| C[C@@H](NC(=O)[C@H](CC(=O)N1CCC(CCN2CCCCC2)CC1)N1C(=O)[C@@H](N2C(=O)OC[C@@H]2c2ccccc2)[C@H]1/C=C/c1ccccc1)c1ccccc1 | – | 179 |
| CC1(C(C(=O)OCc2ccccc2)N2C(=O)C(NC(=O)Nc3ccccc3)[C@H]2/C=C/c2ccccc2)OCCO1 (stereo not given in full) | > 5000 | – |
| CC1(C(C(=O)OCc2ccccc2)N2C(=O)C(C)(C)[C@H]2/C=C/c2ccccc2)OCCO1 (stereo not given in full) | > 20000 | – |
| CC(C)(C)C(=O)C(C(=O)OCc1ccccc1)N1C(=O)[C@@H](N2C(=O)OC[C@@H]2c2ccccc2)[C@H]1C=O (stereo not given in full) | > 20000 | – |
| O=C(CN1C(=O)[C@@H](N2C(=O)OC[C@@H]2c2ccccc2)[C@H]1/C=C/c1ccccc1)OCc1ccccc1 | 400 | – |
| CC1(C(C(=O)OCC[Si](C)(C)C)N2C(=O)[C@@H](N3C(=O)OC[C@@H]3c3ccccc3)[C@H]2/C=C/c2ccccc2)OCCO1 (stereo not given in full) | 405 | – |
| O=C(NCc1cccc(C(F)(F)F)c1)[C@@H](CCC(=O)N1CCN(CC2CCCCC2)CC1)N1C(=O)[C@@H](N2C(=O)OC[C@@H]2c2ccccc2)[C@H]1/C=C/c1ccccc1 | – | > 12 |
| O=C(NCc1cccc(C(F)(F)F)c1)[C@H](CC(=O)N1CCN(C2CCCCC2)CC1)N1C(=O)[C@@H](N2C(=O)OC[C@@H]2c2ccccc2)[C@H]1/C=C/c1ccccc1 | – | 30 |
| CN(C)CCCNC(=O)[C@H](CC(=O)NCc1cccc(C(F)(F)F)c1)N1C(=O)[C@@H](N2C(=O)OC[C@@H]2c2ccccc2)[C@H]1/C=C/c1ccccc1 | – | > 600 |
| O=C(OCc1ccccc1)C(C(=O)c1ccccc1)N1C(=O)[C@@H](N2C(=O)OC[C@@H]2c2ccccc2)[C@H]1/C=C/c1ccccc1 (stereo not given in full) | 100 | – |
| CC1(C(C(=O)OCc2ccccc2)N2C(=O)C(N)[C@H]2/C=C/c2ccccc2)OCCO1 (stereo not given in full) | > 20000 | – |
| O=C(NCc1cccc(C(F)(F)F)c1)[C@H](CC(=O)N1CCC(CCN2CCCCC2)CC1)N1C(=O)[C@@H](N2C(=O)OC[C@@H]2c2ccccc2)[C@H]1/C=C/c1ccccc1 | – | 23 |
| O=C(C[C@@H](C(=O)N1CCN(CCc2ccccc2)CC1)N1C(=O)[C@@H](N2C(=O)OC[C@@H]2c2ccccc2)[C@H]1/C=C/c1ccccc1)NCc1cccc(C(F)(F)F)c1 | – | 6100 |
| CN(C)CCNC(=O)[C@H](CC(=O)NCc1cccc(C(F)(F)F)c1)N1C(=O)[C@@H](N2C(=O)OC[C@@H]2c2ccccc2)[C@H]1/C=C/c1ccccc1 | – | > 600 |
| CC(C)C[C@@H](C(=O)NCc1ccccc1Cl)N1C(=O)[C@@H](N2C(=O)OC[C@@H]2c2ccccc2)[C@H]1/C=C/c1ccccc1 | 1000 | – |
| CC(C)(C)C(=O)C(C(=O)OCc1ccccc1)N1C(=O)[C@@H](N2C(=O)OC[C@@H]2c2ccccc2)[C@H]1CCc1ccccc1 (stereo not given in full) | > 500 | – |
| CC(C)(C)C(=O)C(C(=O)OCc1ccccc1)N1C(=O)[C@@H](N2C(=O)OC[C@@H]2c2ccccc2)[C@H]1/C=C/c1ccco1 (stereo not given in full) | 2 | – |
| CC1(C(C(=O)O)N2C(=O)[C@@H](N3C(=O)OC[C@@H]3c3ccccc3)[C@H]2/C=C/c2ccccc2)OCCO1 (stereo not given in full) | > 5000 | – |

| SMILES | IC50 [nM] | Ki [nM] |
| --- | --- | --- |
| O=C(NCc1cccc(C(F)(F)F)c1)[C@H](CC(=O)N1CCN(C2CCCC2)CC1)N1C(=O)[C@@H](N2C(=O)OC[C@@H]2c2ccccc2)[C@H]1/C=C/c1ccccc1 | – | < 60 |
| O=C(NCc1cccc(C(F)(F)F)c1)[C@H](CC(=O)N1CCN(CCN2CCCC2)CC1)N1C(=O)[C@@H](N2C(=O)OC[C@@H]2c2ccccc2)[C@H]1/C=C/c1ccccc1 | – | < 60 |
| O=C(NCc1ccc(F)c(C(F)(F)F)c1)[C@H](CCC(=O)N1CCN(C2CCCCC2)CC1)N1C(=O)[C@@H](N2C(=O)OC[C@@H]2c2ccccc2)[C@H]1/C=C/c1ccccc1 | – | < 30 |
| O=C(NCc1cccc(C(F)(F)F)c1)[C@@H](CCC(=O)N1CCC(N2CCCCC2)CC1)N1C(=O)[C@@H](N2C(=O)OC[C@@H]2c2ccccc2)[C@H]1/C=C/c1ccccc1 | – | 30 |
| CC1(C(C(=O)OCc2ccccc2)N2C(=O)[C@@H](N3C(=O)OC[C@@H]3c3ccccc3)[C@H]2/C=C/c2ccccc2)OCCO1 (stereo not given in full) | 45 | – |
| CC1(C(C(=O)OCc2ccccc2)N2C(=O)[C@@H](N3C(=O)c4ccccc4C3=O)[C@H]2/C=C/c2ccccc2)OCCO1 (stereo not given in full) | 61000 | – |
| CCCN1CCN(C(=O)CC[C@@H](C(=O)NCc2cccc(C(F)(F)F)c2)N2C(=O)[C@@H](N3C(=O)OC[C@@H]3c3ccccc3)[C@H]2/C=C/c2ccccc2)CC1 | – | 1.19 |
| C[C@H](NC(=O)[C@H](CC(=O)N1CCC(CCN2CCCCC2)CC1)N1C(=O)[C@@H](N2C(=O)OC[C@@H]2c2ccccc2)[C@H]1/C=C/c1ccccc1)c1ccccc1 | – | 8.7 |
| CC(C)C[C@@H](C(=O)N1CCC(N2CCCCC2)CC1)N1C(=O)[C@@H](N2C(=O)OC[C@@H]2c2ccccc2)[C@H]1/C=C/c1ccccc1 | 54 | – |
| O=C(NCc1cccc(C(F)(F)F)c1)[C@@H](CC(=O)N1CCN(N2CCCC2)CC1)N1C(=O)[C@@H](N2C(=O)OC[C@@H]2c2ccccc2)[C@H]1/C=C/c1ccccc1 | – | 27.5 |
| O=C(NCc1cccc(C(F)(F)F)c1)[C@H](CCC(=O)N1CCN(C2CCCCC2)CC1)N1C(=O)[C@@H](N2C(=O)OC[C@@H]2c2ccccc2)[C@H]1/C=C/c1ccccc1 | – | 0.27 |
| CC(C)C[C@@H](C(=O)NCc1ccccc1)N1C(=O)[C@@H](N2C(=O)OC[C@@H]2c2ccccc2)[C@H]1/C=C/c1ccccc1 | 128 | – |
| O=C(NCc1cccc(C(F)(F)F)c1)[C@H](CCC(=O)N1CCN(CCc2ccccc2)CC1)N1C(=O)[C@@H](N2C(=O)OC[C@@H]2c2ccccc2)[C@H]1/C=C/c1ccccc1 | – | 1.17 |
| O=C(CC[C@@H](C(=O)NCc1cccc(C(F)(F)F)c1)N1C(=O)[C@@H](N2C(=O)OC[C@@H]2c2ccccc2)[C@H]1/C=C/c1ccccc1)NCCN1CCCCC1 | – | 9 |
| CC(C)C[C@@H](C(=O)NCc1ccc(Cl)cc1)N1C(=O)[C@@H](N2C(=O)OC[C@@H]2c2ccccc2)[C@H]1/C=C/c1ccccc1 | 262 | – |
| C[C@@H](NC(=O)[C@H](CC(=O)N1CCC(N2CCCCC2)CC1)N1C(=O)[C@@H](N2C(=O)OC[C@@H]2c2ccccc2)[C@H]1/C=C/c1ccccc1)c1cccc(C(F)(F)F)c1 | – | > 6 |
| O=C(NCc1cccc(C(F)(F)F)c1)[C@H](CCC(=O)N1CCC(CN2CCCCC2)CC1)N1C(=O)[C@@H](N2C(=O)OC[C@@H]2c2ccccc2)[C@H]1/C=C/c1ccccc1 | – | 1.95 |
| CC(C)(C)C(=O)[C@@H](C(=O)N1CCC(CCN2CCCCC2)CC1)N1C(=O)[C@@H](N2C(=O)OCC2c2ccccc2)C1/C=C/c1ccccc1 (single isomer, unassigned) | 85 | – |
| C[C@@H](NC(=O)[C@@H](CC(=O)N1CCC(N2CCCCC2)CC1)N1C(=O)[C@@H](N2C(=O)OC[C@@H]2c2ccccc2)[C@H]1/C=C/c1ccccc1)c1cccc(C(F)(F)F)c1 [SRX246] | – | 1.27 |
